Measurements taken from ChEMBL document CHEMBL1142034, “Inhibitors of HCV NS5B polymerase: synthesis and structure-activity relationships of N-1-heteroalkyl-4-hydroxyquinolon-3-yl-benzothiadiazines” (Bioorg Med Chem Lett, 2005).

Assays:
[1] = molecular target: T1, RNA-directed RNA polymerase (Hepacivirus hominis, UniProt O39930); assay: Inhibitory concentration against RNA dependent RNA polymerase Nonstructural protein 5B of genotype 1b Hepatitis C virus
How it was run: (§1)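 A biochemical assay on NS5B polymerase enzyme gave the IC50 values, run separately for genotype 1a and 1b.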

[2] = molecular target: T1, RNA-directed RNA polymerase; assay: Inhibitory concentration against RNA dependent RNA polymerase Nonstructural protein 5B of genotype 1a Hepatitis C virus; how it was run: as §1
[3] = molecular target: T1, RNA-directed RNA polymerase; assay: Effective concentration against RNA dependent RNA polymerase Nonstructural protein 5B of genotype 1b Hepatitis C virus
How it was run: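 Activity measured in an HCV replicon assay, with EC50 values derived from it.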

T1 sequence (O39930 whole entry): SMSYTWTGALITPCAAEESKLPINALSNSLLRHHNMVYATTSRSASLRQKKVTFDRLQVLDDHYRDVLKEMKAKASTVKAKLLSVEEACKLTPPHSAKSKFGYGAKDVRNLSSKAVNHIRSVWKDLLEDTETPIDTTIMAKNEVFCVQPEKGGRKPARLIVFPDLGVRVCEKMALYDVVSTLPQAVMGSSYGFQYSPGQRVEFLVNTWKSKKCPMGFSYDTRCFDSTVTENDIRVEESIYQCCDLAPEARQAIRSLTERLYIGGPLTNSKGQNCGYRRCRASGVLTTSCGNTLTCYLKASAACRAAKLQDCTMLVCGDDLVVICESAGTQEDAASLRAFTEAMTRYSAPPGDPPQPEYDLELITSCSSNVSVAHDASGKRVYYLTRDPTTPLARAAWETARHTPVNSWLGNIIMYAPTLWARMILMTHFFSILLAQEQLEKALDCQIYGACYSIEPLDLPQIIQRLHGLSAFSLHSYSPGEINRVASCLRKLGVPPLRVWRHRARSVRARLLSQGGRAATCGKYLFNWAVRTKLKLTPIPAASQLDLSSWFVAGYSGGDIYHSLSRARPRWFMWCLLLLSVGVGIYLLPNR

Row | Structure (SMILES) | IC50 [1] [nM] | IC50 [2] [nM] | EC50 [3] [nM]
1 | O=c1c(C2=Nc3ccccc3S(=O)(=O)N2)c(O)c2ccccc2n1NCC1CCCC1 | 150 | 747 | 
2 | CCCCNn1c(=O)c(C2=Nc3ccccc3S(=O)(=O)N2)c(O)c2ccccc21 | 161 | 951 | 3480
3 | O=c1c(C2=Nc3ccccc3S(=O)(=O)N2)c(O)c2ccccc2n1NCc1ccoc1 | 133 | 1550 | 
4 | O=c1c(C2=Nc3ccccc3S(=O)(=O)N2)c(O)c2ccccc2n1NCc1cccs1 | 125 | 2330 | 
5 | O=c1c(C2=NS(=O)(=O)c3ccccc3N2)c(O)c2cccnc2n1Cc1ccccc1 | 83 |  | 
6 | CC(Nn1c(=O)c(C2=Nc3ccccc3S(=O)(=O)N2)c(O)c2ccccc21)c1ccccc1 (configuration not stated) | 1490 | 16500 | 
7 | CCC(CC)n1c(=O)c(C2=NS(=O)(=O)c3ccccc3N2)c(O)c2cccnc21 | 13200 |  | 
8 | O=c1c(C2=Nc3ccccc3S(=O)(=O)N2)c(O)c2ccccc2n1NCc1ccc(Br)cc1 | 4690 | 10400 | 
9 | O=c1c(C2=Nc3ccccc3S(=O)(=O)N2)c(O)c2ccccc2n1NCc1nccs1 | 674 | 35800 | 
10 | CCC(CC)Cn1c(=O)c(C2=NS(=O)(=O)c3ccccc3N2)c(O)c2cccnc21 | 58 |  | 
11 | O=c1c(C2=Nc3ccccc3S(=O)(=O)N2)c(O)c2ccccc2n1NCC1CCCCC1 | 150 | 2530 | 
12 | CCCC(CC)Nn1c(=O)c(C2=Nc3ccccc3S(=O)(=O)N2)c(O)c2ccccc21 (configuration not stated) | 386 | 1890 | 
13 | O=c1c(C2=Nc3ccccc3S(=O)(=O)N2)c(O)c2ccccc2n1NCc1ccccc1 | 129 | 5090 | 15700
14 | CC(C)CCn1c(=O)c(C2=NS(=O)(=O)c3ccccc3N2)c(O)c2cccnc21 | 69 |  | 
15 | Cc1ccccc1CNn1c(=O)c(C2=Nc3ccccc3S(=O)(=O)N2)c(O)c2ccccc21 | 481 | 6120 | 
16 | O=c1c(C2=Nc3ccccc3S(=O)(=O)N2)c(O)c2ccccc2n1NC1CCCCC1 | 60 | 356 | 1270
17 | Cc1ccc(CNn2c(=O)c(C3=Nc4ccccc4S(=O)(=O)N3)c(O)c3ccccc32)cc1 | > 5000 | > 5000 | 
18 | O=c1c(C2=NS(=O)(=O)c3ccccc3N2)c(O)c2cccnc2n1C1CCCCC1 | 50000 |  | 
19 | CC(C)COn1c(=O)c(C2=Nc3ccccc3S(=O)(=O)N2)c(O)c2cccnc21 | 20500 |  | 
20 | O=c1c(C2=NS(=O)(=O)c3ccccc3N2)c(O)c2cccnc2n1OCc1ccccc1 | 58000 |  | 
21 | O=c1c(C2=Nc3ccccc3S(=O)(=O)N2)c(O)c2ccccc2n1NCc1cccnc1 | 221 | > 5000 | 
22 | O=c1c(C2=Nc3ccccc3S(=O)(=O)N2)c(O)c2ccccc2n1NCC1CCC1 | 108 | 278 | 103
23 | O=c1c(C2=Nc3ccccc3S(=O)(=O)N2)c(O)c2ccccc2n1NCc1ccccc1Br | 469 | 6720 | 
24 | O=c1c(C2=NS(=O)(=O)c3ccccc3N2)c(O)c2ccccc2n1NC1CCOCC1 | 439 | 4630 | 
25 | CCCC(CCC)Nn1c(=O)c(C2=Nc3ccccc3S(=O)(=O)N2)c(O)c2ccccc21 | 1800 | 2240 | 
26 | O=c1c(C2=NS(=O)(=O)c3ccccc3N2)c(O)c2cccnc2n1CC1CCCCC1 | 93 |  | 
27 | CC(c1ccccc1)n1c(=O)c(C2=NS(=O)(=O)c3ccccc3N2)c(O)c2cccnc21 (configuration not stated) | 4630 |  | 
28 | O=c1c(C2=NS(=O)(=O)c3ccccc3N2)c(O)c2cccnc2n1CCc1ccccc1 | 1490 |  | 

Other lines, results leading:

Row | IC50 [1] [nM] | IC50 [2] [nM] | EC50 [3] [nM] | Structure (SMILES)
29 | 120 | 2460 |  | CCC(CC)Nn1c(=O)c(C2=NS(=O)(=O)c3ccccc3N2)c(O)c2ccccc21
30 | 212 | 8210 |  | Cc1cccc(CNn2c(=O)c(C3=NS(=O)(=O)c4ccccc4N3)c(O)c3ccccc32)c1
31 | 101 | 941 | 1350 | CC(C)CNn1c(=O)c(C2=NS(=O)(=O)c3ccccc3N2)c(O)c2ccccc21
32 | 1190 | 15000 |  | Cc1ccsc1CNn1c(=O)c(C2=NS(=O)(=O)c3ccccc3N2)c(O)c2ccccc21
33 | 135 | 411 |  | CC(C)(C)CCNn1c(=O)c(C2=NS(=O)(=O)c3ccccc3N2)c(O)c2ccccc21
34 | 1130 | 6400 |  | CCCC(Nn1c(=O)c(C2=NS(=O)(=O)c3ccccc3N2)c(O)c2ccccc21)C(C)C (configuration not stated)
35 | 640 | 6350 |  | CC(C)Nn1c(=O)c(C2=NS(=O)(=O)c3ccccc3N2)c(O)c2ccccc21
36 | 145 | 285 | 1050 | O=c1c(C2=NS(=O)(=O)c3ccccc3N2)c(O)c2ccccc2n1NCC1CC1
37 | 305 | 3260 |  | O=c1c(C2=NS(=O)(=O)c3ccccc3N2)c(O)c2ccccc2n1NCc1ccco1
38 |  | 928 |  | CCCCCNn1c(=O)c(C2=NS(=O)(=O)c3ccccc3N2)c(O)c2ccccc21
39 | 134 | 629 |  | CC(C)CCNn1c(=O)c(C2=Nc3ccccc3S(=O)(=O)N2)c(O)c2ccccc21
40 | 75 | 1040 |  | O=c1c(C2=NS(=O)(=O)c3ccccc3N2)c(O)c2ccccc2n1NCc1cccc(Br)c1
41 | 1450 | 4780 |  | O=c1c(C2=NS(=O)(=O)c3ccccc3N2)c(O)c2ccccc2n1NCc1ccc(Cl)s1
